Results from ChEMBL document CHEMBL1155265, “Design, synthesis and in vitro antibacterial/antifungal evaluation of novel 1-ethyl-6-fluoro-1,4-dihydro-4-oxo-7(1-piperazinyl)quinoline-3-carboxylic acid derivatives” (2009).

Key:
Format in all cases: functional
Erwinia = assay: Antibacterial activity against Erwinia aroideae at 50 mg/L after 24 hrs by agar well diffusion method; conditions: read-out: DIZ
Outline: (§1)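 Bacteria plated as 0.8 mL of 24-h-old inoculum mixed into 60 mL sterile molten agar cooled to 45 °C, poured into three dishes. Wells bored with centres at least 24 mm apart. Test sample at 50 mg/L in DMSO added to wells. DMSO served as negative control and agricultural streptomycin sulfate as positive control. Read-out was inhibition zone diameter (mm).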

Xanthomonas oryzae = assay: Antibacterial activity against Xanthomonas oryzae at 50 mg/L after 24 hrs by agar well diffusion method; conditions: read-out: DIZ
Xanthomonas axonopodis = assay: Antibacterial activity against Xanthomonas axonopodis at 50 mg/L after 24 hrs by agar well diffusion method; conditions: read-out: DIZ; outline: as §1
Fusarium graminearum = assay: Antifungal activity against Gibberella zeae at 200 mg/L by plate growth rate method; conditions: read-out: GI
Outline: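 Plate growth rate method: compound dissolved in DMSO, mixed into sterile PDA at 45 °C to 200 mg/L, plates poured. A 5 mm mycelium agar disc placed centrally; incubated at 28 °C in the dark until the untreated control covered the plate. Colony diameters measured; growth inhibition computed by Abbott's formula. Each compound tested three times.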

Ralstonia solanacearum = assay: Antibacterial activity against Ralstonia solanacearum at 50 mg/L after 24 hrs by agar well diffusion method; conditions: read-out: DIZ
Rhizoctonia solani = assay: Antifungal activity against Rhizoctonia solani at 200 mg/L by plate growth rate method; conditions: read-out: GI
Outline: (§2)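 Compound dissolved in DMSO and mixed into molten PDA at 45 °C at 200 mg/L, then plates allowed to set. A 5 mm mycelial agar disc was placed at the centre. Plates were incubated at 28 °C in the dark until the untreated control covered the plate. Colony diameters were measured and growth inhibition calculated by Abbott's formula. Each compound was tested three times.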

Bacillus subtilis = assay: Antibacterial activity against Bacillus subtilis at 50 mg/L after 24 hrs by agar well diffusion method; conditions: read-out: DIZ; outline: as §1
Cytospora mali = assay: Antifungal activity against Valsa mali at 200 mg/L by plate growth rate method; conditions: read-out: GI; outline: as §2

Row | Compound | zone of inhibition at 50 µg/mL (Erwinia) | zone of inhibition at 50 µg/mL (Xanthomonas oryzae) | zone of inhibition at 50 µg/mL (Xanthomonas axonopodis) | inhibition of growth at 200 µg/mL (Fusarium graminearum) | zone of inhibition at 50 µg/mL (Ralstonia solanacearum) | inhibition of growth at 200 µg/mL (Rhizoctonia solani) | zone of inhibition at 50 µg/mL (Bacillus subtilis) | inhibition of growth at 200 µg/mL (Cytospora mali)
1 | CCn1cc(C(=O)O)c(=O)c2cc(F)c(N3CCN(C(=O)c4ccco4)CC3)cc21 | 13.8 mm | 22.9 mm | 15.5 mm | 7% | 9.81 mm | 14% | 22.5 mm | 8%
2 | CCn1cc(C(=O)O)c(=O)c2cc(F)c(N3CCN(C(=O)COc4ccccc4OC)CC3)cc21 | 12.9 mm | 11.9 mm | 11 mm | 14% | 4.97 mm | 0% | 17.7 mm | 7%
3 | CCn1cc(C(=O)O)c(=O)c2cc(F)c(N3CCN(C(=O)c4ccc(Br)o4)CC3)cc21 | 13.7 mm | 13 mm | 12.1 mm | 26% | 6.72 mm | 47% | 18.9 mm | 27%
4 | CCn1cc(C(=O)O)c(=O)c2cc(F)c(N3CCN(C(=O)c4cc(C)oc4C)CC3)cc21 | 11.7 mm | 18.1 mm | 11.7 mm | 25% | 8.39 mm | 16% | 15.7 mm | 29%
5 | COC(=O)Nc1nc2ccccc2[nH]1 [CARBENDAZIM] | – | – | – | 100% | – | 100% | – | 95%
6 | CCn1cc(C(=O)O)c(=O)c2cc(F)c(N3CCN(C(=O)COc4ccccc4Cl)CC3)cc21 | 11.8 mm | 17.2 mm | 10.4 mm | 10% | 4.67 mm | 3% | 14.2 mm | 12%
7 | CCn1cc(C(=O)O)c(=O)c2cc(F)c(N3CCN(C(=O)c4ccccc4Br)CC3)cc21 | 16.2 mm | 16.5 mm | 14.6 mm | 34% | 8.14 mm | 15% | 20.1 mm | 44%
8 | CCn1cc(C(=O)O)c(=O)c2cc(F)c(N3CCN(C(=O)COc4ccc(Br)cc4)CC3)cc21 | 8.94 mm | 8.02 mm | 10.7 mm | 6% | 7.47 mm | 49% | 12.7 mm | 9%
9 | CCn1cc(C(=O)O)c(=O)c2cc(F)c(N3CCN(C(=O)Cc4cccc5ccccc45)CC3)cc21 | 10.4 mm | 9.35 mm | 9.99 mm | 12% | 0 mm | 5% | 13.2 mm | 0%
10 | CCn1cc(C(=O)O)c(=O)c2cc(F)c(N3CCN(C(=O)/C=C/c4ccc(C)o4)CC3)cc21 | 11.2 mm | 18.1 mm | 10.2 mm | 25% | 6.97 mm | 83% | 17 mm | 25%
11 | CCn1cc(C(=O)O)c(=O)c2cc(F)c(N3CCN(C(=O)c4ccc(C)cc4)CC3)cc21 | 14.6 mm | 19.7 mm | 13 mm | 28% | 3.22 mm | 36% | 17.1 mm | 37%
12 | CCn1cc(C(=O)O)c(=O)c2cc(F)c(N3CCN(C(=O)c4c(C)oc(C)c4C)CC3)cc21 | 12.4 mm | 12.7 mm | 11.1 mm | 24% | 5.31 mm | 65% | 13.9 mm | 40%
